The source of these data is ChEMBL document CHEMBL1140334, “Synthesis and structure-activity relationships of pyrazine-pyridine biheteroaryls as novel, potent, and selective vascular endothelial growth factor receptor-2 inhibitors” (J Med Chem, 2005).

Assay [1] is described as follows: Inhibition of cyclin-dependent kinase 1 activity. In outline:
(§1)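 Radiometric kinase assay. Conditions varied slightly per kinase. Stopped with PBS/100 mM EDTA, read by scintillation counting. IC50 by linear regression of % inhibition, mean of at least two determinations.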

For another assay, the system named is MRC5. The assay can be described thus: Concentration required to inhibit proliferation of human MRC5 fibroblast cell growth.
The next assay has as its system HeLa. Description: Concentration required to inhibit proliferation of HeLa cell growth. Particulars: Homo sapiens.
Another assay has as its target Casein kinase I. The assay can be described thus: Inhibition of casein kinase 1. It counts as protein assay.
Assay [2] is described as follows: Inhibition of protein kinase C gamma. In outline:
as §1

Assay [3] concerns A-375. The assay can be described thus: Concentration required to inhibit proliferation of A375 human amelanotic melanoma cell growth.
Another assay deals with HASMC. The assay can be described thus: Concentration required to inhibit proliferation of HASMC. The settings on record: Homo sapiens.
Assay [4] in a line: Inhibition of protein kinase A. In outline:
as §1

For assay [5], the system named is HUVEC. Description: Concentration inhibiting VEGF stimulated (2 ng/well) HUVE cell proliferation. Particulars: Homo sapiens.
Assay [6] concerns the target Glycogen synthase kinase-3 (Homo sapiens, UniProt P49840+P49841). The assay can be described thus: Inhibition of glycogen synthase kinase-3. In kind it is protein assay. Put shortly: as §1
The test system of another assay is HCT-116. The assay can be described thus: Concentration required to inhibit proliferation of human HCT116 colon cancer cell growth.
For assay [7], the system named is HUVEC. The assay can be described thus: Concentration required to inhibit proliferation of HUVEC. The settings on record: Homo sapiens.
Assay [8] has as its target T1, Vascular endothelial growth factor receptor 2 (Homo sapiens, UniProt P35968). The assay can be described thus: Inhibitory concentration (experimental) against vascular endothelial growth factor receptor 2. Put shortly: as §1
The target in assay [9] is T1, Vascular endothelial growth factor receptor 2. The assay can be described thus: Inhibition of vascular endothelial growth factor receptor 2. In outline:
as §1

Assay [10] has as its target Mitogen-activated protein kinase 1 (Homo sapiens, UniProt P28482). Description: Inhibition of mitogen-activated protein kinase. In outline:
as §1

The test system of assay [11] is A-375. The assay can be described thus: The antitumor activity shown by the compound against A375 human melanoma xenografts growing in nude mice (75 mg/kg, i.p.) in terms of mean day of survival. In kind it is functional, Mus musculus. Put shortly: (§2)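 Female nude mice carried subcutaneous flank implants of 1 mm3 A375 fragments and were pair-matched on day 1 at tumors of 62-126 mg. Dosing was i.p. once daily for 30 days, in 1.5% Pluronic F108 vehicle; the study ended at day 60. Tumor weight was taken as (w2l)/2. Mice were euthanized at 2.0 g, and MDS was derived from calculated time to endpoint.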
Background: A xenograft is tissue or cells of one species grown in another, often human tumour cells in immunodeficient mice.

The target of another assay is CaM kinase II (Homo sapiens, UniProt Q13557+Q13555+Q13554+Q9UQM7). The assay can be described thus: Inhibition of calcium/calmodulin-dependent protein kinase type II. It counts as protein assay.
For assay [12], the system named is A-375. Description: The antitumor activity shown by the compound against A375 human melanoma xenografts growing in nude mice (10 mg/kg, i.p.) in terms of mean day of survival. It counts as functional, Mus musculus. In outline: as §2
The target of the next assay is Insulin receptor (Homo sapiens, UniProt P06213). Description: Inhibition of insulin Receptor kinase. Put shortly:
as §1

The target of the next assay is Casein kinase II (Homo sapiens, UniProt P19784+P67870+P68400). Description: Inhibition of casein kinase 2. It counts as protein-complex assay. In outline: as §1
Chain of Casein kinase II (P67870 whole entry): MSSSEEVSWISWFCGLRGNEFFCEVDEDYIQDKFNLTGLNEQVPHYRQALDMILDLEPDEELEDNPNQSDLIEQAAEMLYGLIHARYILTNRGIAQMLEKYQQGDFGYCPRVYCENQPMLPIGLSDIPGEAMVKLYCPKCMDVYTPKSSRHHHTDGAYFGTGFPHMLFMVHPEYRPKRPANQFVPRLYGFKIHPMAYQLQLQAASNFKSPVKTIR
Chain of Casein kinase II (P68400 whole entry): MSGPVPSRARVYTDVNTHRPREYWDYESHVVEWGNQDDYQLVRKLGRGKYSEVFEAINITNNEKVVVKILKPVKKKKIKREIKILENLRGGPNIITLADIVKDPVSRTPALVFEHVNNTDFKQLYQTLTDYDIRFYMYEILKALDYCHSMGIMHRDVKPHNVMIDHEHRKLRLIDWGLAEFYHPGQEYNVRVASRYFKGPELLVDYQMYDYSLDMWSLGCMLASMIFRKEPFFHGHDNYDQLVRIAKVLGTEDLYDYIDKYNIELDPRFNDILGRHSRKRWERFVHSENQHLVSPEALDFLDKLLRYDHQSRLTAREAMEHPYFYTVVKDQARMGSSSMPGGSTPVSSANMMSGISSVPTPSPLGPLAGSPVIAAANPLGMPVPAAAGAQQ
Chain of Casein kinase II (P19784 whole entry): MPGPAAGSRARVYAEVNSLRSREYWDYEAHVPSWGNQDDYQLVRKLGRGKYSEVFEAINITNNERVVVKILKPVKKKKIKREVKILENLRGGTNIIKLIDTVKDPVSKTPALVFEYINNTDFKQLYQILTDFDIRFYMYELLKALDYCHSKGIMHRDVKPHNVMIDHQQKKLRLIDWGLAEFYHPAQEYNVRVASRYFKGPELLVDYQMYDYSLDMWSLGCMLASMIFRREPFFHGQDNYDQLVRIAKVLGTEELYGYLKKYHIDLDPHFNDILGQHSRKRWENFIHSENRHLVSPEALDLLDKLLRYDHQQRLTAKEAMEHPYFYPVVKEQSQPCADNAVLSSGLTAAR
Assay [13] deals with Protein kinase C beta type (Homo sapiens, UniProt P05771). Description: Inhibition of protein kinase C beta activity. Put shortly: as §1
Chain of Protein kinase C beta type (P05771 whole entry): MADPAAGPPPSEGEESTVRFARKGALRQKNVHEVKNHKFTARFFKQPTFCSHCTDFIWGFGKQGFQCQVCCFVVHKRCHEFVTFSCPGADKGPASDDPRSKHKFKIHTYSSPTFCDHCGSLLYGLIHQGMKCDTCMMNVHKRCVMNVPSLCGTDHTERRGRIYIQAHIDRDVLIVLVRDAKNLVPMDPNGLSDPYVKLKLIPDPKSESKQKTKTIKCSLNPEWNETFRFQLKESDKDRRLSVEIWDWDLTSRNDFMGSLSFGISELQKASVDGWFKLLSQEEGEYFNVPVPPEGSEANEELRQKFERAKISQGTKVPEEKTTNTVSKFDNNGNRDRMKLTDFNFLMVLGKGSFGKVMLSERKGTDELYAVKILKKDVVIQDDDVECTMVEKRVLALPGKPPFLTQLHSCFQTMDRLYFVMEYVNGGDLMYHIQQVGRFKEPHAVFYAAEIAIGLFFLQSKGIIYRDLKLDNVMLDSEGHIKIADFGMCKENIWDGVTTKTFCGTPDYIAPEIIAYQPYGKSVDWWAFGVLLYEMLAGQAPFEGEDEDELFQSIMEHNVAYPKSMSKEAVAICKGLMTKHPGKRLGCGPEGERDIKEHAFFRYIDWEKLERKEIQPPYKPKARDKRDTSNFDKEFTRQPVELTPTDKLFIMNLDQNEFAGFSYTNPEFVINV

Chain of Insulin receptor (P06213 28-758 limits assumed): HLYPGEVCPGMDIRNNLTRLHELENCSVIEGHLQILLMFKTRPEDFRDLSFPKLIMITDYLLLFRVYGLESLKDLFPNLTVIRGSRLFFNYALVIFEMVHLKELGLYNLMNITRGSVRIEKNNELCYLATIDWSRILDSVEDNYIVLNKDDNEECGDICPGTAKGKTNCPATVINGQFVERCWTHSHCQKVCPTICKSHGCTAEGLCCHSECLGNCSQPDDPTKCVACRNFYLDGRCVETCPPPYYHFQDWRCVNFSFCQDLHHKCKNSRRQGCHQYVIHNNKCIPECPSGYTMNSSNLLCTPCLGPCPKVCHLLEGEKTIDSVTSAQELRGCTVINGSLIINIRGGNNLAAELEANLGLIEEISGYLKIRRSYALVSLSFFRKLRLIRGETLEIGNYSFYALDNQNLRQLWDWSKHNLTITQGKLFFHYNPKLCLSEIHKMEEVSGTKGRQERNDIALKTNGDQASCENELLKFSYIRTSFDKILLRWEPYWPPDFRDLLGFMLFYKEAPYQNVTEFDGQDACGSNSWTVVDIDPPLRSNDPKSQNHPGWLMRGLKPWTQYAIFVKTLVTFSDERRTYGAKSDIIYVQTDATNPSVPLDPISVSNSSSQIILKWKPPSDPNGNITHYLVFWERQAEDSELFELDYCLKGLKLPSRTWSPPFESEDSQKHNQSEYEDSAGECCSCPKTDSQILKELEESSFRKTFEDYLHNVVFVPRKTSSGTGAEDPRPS
Chain of Insulin receptor (P06213 763-1382 limits assumed): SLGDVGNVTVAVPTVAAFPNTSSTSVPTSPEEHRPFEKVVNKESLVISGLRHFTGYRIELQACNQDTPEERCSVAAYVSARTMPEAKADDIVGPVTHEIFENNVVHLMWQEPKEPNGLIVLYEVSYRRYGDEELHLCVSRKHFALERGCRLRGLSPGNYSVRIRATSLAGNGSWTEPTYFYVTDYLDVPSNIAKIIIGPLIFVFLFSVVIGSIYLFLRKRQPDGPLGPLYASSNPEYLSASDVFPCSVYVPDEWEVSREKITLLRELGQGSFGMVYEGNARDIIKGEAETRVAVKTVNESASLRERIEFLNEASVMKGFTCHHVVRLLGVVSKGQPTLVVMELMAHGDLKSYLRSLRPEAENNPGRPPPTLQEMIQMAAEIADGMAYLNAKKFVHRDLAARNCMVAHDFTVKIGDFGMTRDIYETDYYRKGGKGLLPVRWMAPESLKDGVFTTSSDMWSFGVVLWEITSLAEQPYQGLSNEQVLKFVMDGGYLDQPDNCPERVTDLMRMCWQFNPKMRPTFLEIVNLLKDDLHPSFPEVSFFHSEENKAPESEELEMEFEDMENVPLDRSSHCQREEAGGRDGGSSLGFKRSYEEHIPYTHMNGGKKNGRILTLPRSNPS
T1 sequence (P35968 whole entry): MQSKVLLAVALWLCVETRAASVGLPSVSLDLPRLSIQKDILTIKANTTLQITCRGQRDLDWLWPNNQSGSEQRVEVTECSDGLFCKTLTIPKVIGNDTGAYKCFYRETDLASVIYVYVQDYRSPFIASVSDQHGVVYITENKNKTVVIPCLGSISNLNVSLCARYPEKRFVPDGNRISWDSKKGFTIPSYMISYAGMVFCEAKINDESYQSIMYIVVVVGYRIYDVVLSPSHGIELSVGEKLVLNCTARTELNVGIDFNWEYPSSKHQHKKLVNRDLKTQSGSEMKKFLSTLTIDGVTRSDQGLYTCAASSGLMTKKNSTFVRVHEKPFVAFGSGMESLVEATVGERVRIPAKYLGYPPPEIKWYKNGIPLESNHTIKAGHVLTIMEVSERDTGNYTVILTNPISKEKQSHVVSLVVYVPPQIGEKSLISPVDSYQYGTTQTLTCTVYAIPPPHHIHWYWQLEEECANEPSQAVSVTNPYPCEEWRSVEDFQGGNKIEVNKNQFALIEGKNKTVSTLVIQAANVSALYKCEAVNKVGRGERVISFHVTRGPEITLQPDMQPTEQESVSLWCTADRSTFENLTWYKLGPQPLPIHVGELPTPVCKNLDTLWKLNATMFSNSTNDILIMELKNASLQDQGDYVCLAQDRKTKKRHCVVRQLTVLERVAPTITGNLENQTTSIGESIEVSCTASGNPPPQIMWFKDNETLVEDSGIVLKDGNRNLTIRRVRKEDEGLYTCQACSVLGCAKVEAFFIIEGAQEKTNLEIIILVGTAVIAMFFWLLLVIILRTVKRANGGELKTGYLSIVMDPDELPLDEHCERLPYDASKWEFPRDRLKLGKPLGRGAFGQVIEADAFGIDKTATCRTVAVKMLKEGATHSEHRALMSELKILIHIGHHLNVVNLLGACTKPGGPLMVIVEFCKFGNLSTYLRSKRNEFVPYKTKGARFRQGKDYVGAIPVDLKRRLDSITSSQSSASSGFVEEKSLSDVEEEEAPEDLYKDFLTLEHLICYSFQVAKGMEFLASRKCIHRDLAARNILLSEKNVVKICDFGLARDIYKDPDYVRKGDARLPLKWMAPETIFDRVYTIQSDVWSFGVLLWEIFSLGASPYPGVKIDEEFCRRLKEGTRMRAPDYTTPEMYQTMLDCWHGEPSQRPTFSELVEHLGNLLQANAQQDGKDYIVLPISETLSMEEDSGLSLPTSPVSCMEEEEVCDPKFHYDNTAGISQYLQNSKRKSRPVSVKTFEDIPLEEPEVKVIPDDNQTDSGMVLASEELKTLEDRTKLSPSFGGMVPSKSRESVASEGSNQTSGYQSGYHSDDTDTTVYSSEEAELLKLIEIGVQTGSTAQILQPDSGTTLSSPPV
Chain of Mitogen-activated protein kinase 1 (P28482 whole entry): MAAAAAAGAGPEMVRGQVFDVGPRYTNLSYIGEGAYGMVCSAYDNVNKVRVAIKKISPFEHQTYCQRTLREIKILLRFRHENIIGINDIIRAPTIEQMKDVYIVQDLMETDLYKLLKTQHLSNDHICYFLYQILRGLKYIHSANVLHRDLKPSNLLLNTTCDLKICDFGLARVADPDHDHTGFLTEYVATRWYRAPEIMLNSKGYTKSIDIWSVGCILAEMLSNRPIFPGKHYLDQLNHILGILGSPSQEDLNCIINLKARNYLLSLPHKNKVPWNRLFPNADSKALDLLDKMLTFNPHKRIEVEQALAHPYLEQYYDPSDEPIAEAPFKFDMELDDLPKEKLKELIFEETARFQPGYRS

Turning to `OCCCNc1cncc(-c2cncc(Nc3cccc(Cl)c3)n2)c1`, the IC50 was over 10000 nM in [1]; 6600 nM with MRC5; over 10000 nM in the assay on HeLa; over 10000 nM against Casein kinase I; over 10000 nM in assay [2]; over 10000 nM with A-375 [3]. The IC50 in the assay on HASMC is 3870 nM; in assay [4], over 10000 nM; in the assay with HUVEC [5] it was 164 nM; in assay [6] (read-out: IC50) it was 478 nM; in the assay with HCT-116, over 10000 nM; in the assay with HUVEC [7], 1680 nM.

In the case of `O=C(NCCCO)c1cncc(-c2cncc(Nc3cccc(Cl)c3)n2)c1`, the figures for the IC50 in assay [1], in assay [8] and in assay [9] were over 10000 nM, 2400 nM and 2380 nM, respectively.

Take `O=C(COc1ccccc1)Nc1cncc(-c2cncc(Nc3cccc(Cl)c3)n2)c1`: the IC50 in [1] and in assay [9] was over 10000 nM each time.

Take `OCCCNc1cncc(-c2cncc(Nc3ccccc3Cl)n2)c1`: the IC50 in assay [1] was over 10000 nM; in assay [8], 1000 nM; in assay [9], 1010 nM.

Regarding `Clc1cccc(Nc2cncc(-c3cncc(NCCCCc4ccncc4)c3)n2)c1`, the figures for the IC50 in assay [1], in [8] and in assay [9] were 10000 nM, 263 nM and 266 nM, respectively.

As to `OCCNc1cncc(-c2cncc(Nc3cccc(Cl)c3)n2)c1`, the IC50 in assay [1] was over 10000 nM; in assay [8] it was 275 nM; in [9], 275 nM.

`OCCCCNc1cncc(-c2cncc(Nc3cccc(Cl)c3)n2)c1`: the IC50 in assay [1] was over 10000 nM; in assay [10], over 10000 nM; in the assay with MRC5, 3610 nM; in assay [8], 63.1 nM; with HeLa, 5560 nM; in assay [2], over 10000 nM. The IC50 in the assay with A-375 [3] was 6080 nM; on CaM kinase II, over 10000 nM; in the assay with HASMC, 3230 nM; against Insulin receptor, over 10000 nM; in [4], over 10000 nM; in the assay with HUVEC [5], 63 nM. Besides, the IC50 in [6] was 4020 nM; against Casein kinase II, over 10000 nM; in [9] it was 63 nM; with HCT-116, over 10000 nM; in assay [13], over 10000 nM; in the assay with HUVEC [7], 1170 nM. For the same compound, the MDS was determined as 29.2 in the assay on A-375 [11] and 24 in the assay on A-375 [12].

As to `Clc1cccc(Nc2cncc(-c3cncc(NCC4CCOCC4)c3)n2)c1`, the IC50 was over 10000 nM in assay [1], 389 nM in assay [8] and 391 nM in assay [9].

As to `OCCCNc1cncc(-c2cncc(NCc3ccccc3)n2)c1`, the IC50 was over 10000 nM in assay [1], 1050 nM in assay [8] and 1050 nM in assay [9].

Turning to `OCCCNc1cnc(F)c(-c2cncc(Nc3cccc(Cl)c3)n2)c1`, the IC50 was over 10000 nM in assay [1], 251 nM in [8] and 251 nM in [9].

On to `CN(C)c1ccc(C(=O)Nc2cncc(-c3cncc(Nc4cccc(Cl)c4)n3)c2)cc1`, for which the IC50 in [1] and in [9] was over 10000 nM in each case.

With `OCCCNc1cnc(Cl)c(-c2cncc(Nc3cccc(Cl)c3)n2)c1`, the IC50 in assay [1] and in assay [9] was over 10000 nM throughout.

With `Clc1ccc(Nc2cncc(-c3cncc(NCCCc4ccncc4)c3)n2)cc1Cl`, the IC50 is over 10000 nM in assay [1], 191 nM in assay [8] and 189 nM in assay [9].

As to `Nc1ncc(NCCCO)cc1-c1cncc(Nc2cccc(Cl)c2)n1`, the IC50 in assay [1] was over 10000 nM; in [8] it was 1350 nM; in assay [9] it was 1360 nM.

Regarding `CN1CCN(CCCNc2cncc(-c3cncc(Nc4cccc(Cl)c4)n3)c2)CC1`, the IC50 in assay [1] was over 10000 nM; in assay [8] it was 123 nM; in assay [9], 123 nM.

Turning to `OCCCNc1cncc(-c2cncc(Nc3cccc(F)c3)n2)c1`, the IC50 in assay [1] is over 10000 nM; in [8], 170 nM; in [9], 168 nM.

Regarding `Clc1ccc(Nc2cncc(-c3cncc(NCCCc4ccncc4)c3)n2)cc1`, the IC50 in assay [1] is over 10000 nM; in [8], 1000 nM; in assay [9], 1000 nM.

`Clc1cccc(Nc2cncc(-c3cncc(NCCCN4CCNCC4)c3)n2)c1`: the IC50 was 5620 nM in [1], 234 nM in [8] and 236 nM in [9].

Regarding `Clc1cccc(Nc2cncc(-c3cncc(NCCOc4ccccc4)c3)n2)c1`, the IC50 in assay [1] and in [9] was over 10000 nM each time.

As to `Clc1cccc(Nc2cncc(-c3cncc(NCCCc4ccccc4)c3)n2)c1`, the IC50 is over 10000 nM in assay [1], 2290 nM in assay [8] and 2280 nM in [9].

Regarding `COCC(=O)Nc1cncc(-c2cncc(Nc3cccc(Cl)c3)n2)c1`, the IC50 was over 10000 nM in assay [1], 302 nM in assay [8] and 303 nM in assay [9].

As for `Clc1cccc(Nc2cncc(-c3cncc(NCCCN4CCOCC4)c3)n2)c1`, the IC50 in assay [1] was over 10000 nM; in assay [8], 182 nM; in assay [9] it was 180 nM.

`Clc1cccc(Nc2cncc(-c3cncc(NCCCN4CCCCC4)c3)n2)c1`: the IC50 in [1] was 5380 nM; in assay [8], 398 nM; in assay [9], 399 nM.

For `Nc1cncc(-c2cncc(Nc3cccc(Cl)c3)n2)c1`, the figures for the IC50 in assay [1], in assay [8] and in [9] were over 10000 nM, 1150 nM and 1160 nM, respectively.

On to `O=C(COCc1ccccc1)Nc1cncc(-c2cncc(Nc3cccc(Cl)c3)n2)c1`, for which the IC50 in assay [1] and in assay [9] was over 10000 nM in each case.

In the case of `COc1cccc(Nc2cncc(-c3cncc(NCCCO)c3)n2)c1`, the values for the IC50 in [1], in assay [8] and in assay [9] were over 10000 nM, 741 nM and 740 nM, respectively.

`O=C(CCCNc1cncc(-c2cncc(Nc3cccc(Cl)c3)n2)c1)N1CCCCC1`: the values for the IC50 in assay [1], in [8] and in assay [9] were over 10000 nM, 617 nM and 610 nM, respectively.

In the case of `COCCC(=O)Nc1cncc(-c2cncc(Nc3cccc(Cl)c3)n2)c1`, the concentration for half-maximal inhibition (IC50) in [1] is over 10000 nM; in assay [8] it was 589 nM; in assay [9], 593 nM.

Turning to `CN(C)CCCNc1cncc(-c2cncc(Nc3cccc(Cl)c3)n2)c1`, the IC50 in [1] was over 10000 nM; in assay [8] it was 135 nM; in [9], 135 nM.

For `OCCCNc1cncc(-c2cncc(Oc3cccc(Cl)c3)n2)c1`, the IC50 in [1] and in [9] was over 10000 nM in each case.

Regarding `O=C(O)CCCNc1cncc(-c2cncc(Nc3cccc(Cl)c3)n2)c1`, the IC50 is 5220 nM in assay [1], 575 nM in assay [8] and 568 nM in assay [9].

Turning to `CN(C)CCNC(=O)c1cncc(-c2cncc(Nc3cccc(Cl)c3)n2)c1`, the IC50 in assay [1] is 3690 nM; in assay [8], 4270 nM; in assay [9], 4300 nM.

For the compound `Clc1cccc(Nc2cncc(-c3cncc(NCCCc4ccncc4)c3)n2)c1`, the figures for the IC50 in assay [1], in assay [8] and in assay [9] were over 10000 nM, 75.9 nM and 76 nM, respectively.

Turning to `O=C(CO)Nc1cncc(-c2cncc(Nc3cccc(Cl)c3)n2)c1`, the IC50 is over 10000 nM in [1], 347 nM in assay [8] and 346 nM in assay [9].

For the compound `Clc1cccc(Nc2cncc(-c3cncc(NCCCn4cccn4)c3)n2)c1`, the IC50 in assay [1] is over 10000 nM; in assay [10], over 10000 nM; in the assay on MRC5, 3610 nM; in assay [8], 93.3 nM; in the assay on HeLa, 3500 nM; at Casein kinase I, 5600 nM. Also, the IC50 in the assay on A-375 [3] is 2840 nM; on CaM kinase II, over 10000 nM; in the assay with HASMC it was 3000 nM; on Insulin receptor, over 10000 nM; in assay [4], over 10000 nM; in the assay on HUVEC [5] it was 120 nM. Further, the IC50 was found to be 606 nM in assay [6]; 8100 nM at Casein kinase II; 94 nM in [9]; 5240 nM in the assay on HCT-116; 1390 nM in the assay on HUVEC [7].

Regarding `Clc1cccc(Nc2cncc(-c3cncc(NCCCn4cncn4)c3)n2)c1`, the IC50 in assay [1] is over 10000 nM; in [10] it was over 10000 nM; in the assay with MRC5, 6720 nM; in assay [8] it was 67.6 nM; in the assay with HeLa, 6060 nM; on Casein kinase I, 6500 nM. Moreover, the IC50 in the assay on A-375 [3] was 5160 nM; in the assay on HASMC it was 2980 nM; on Insulin receptor, over 10000 nM; in assay [4] it was over 10000 nM; in the assay with HUVEC [5], 57 nM; in [6] it was 196 nM. Besides, the half-inhibitory concentration (IC50) at Casein kinase II is 7200 nM; in assay [9] it was 67 nM; in the assay with HCT-116, over 10000 nM; with HUVEC [7], 1070 nM.

What is called IC50 is the concentration at which inhibition is half-maximal.
